This experiment relates to U2OS-GPR55 ERK1/2 phosphorylation, western blot. Put plainly: GPR55 agonist-induced ERK1/2 phosphorylation, SAR follow-up, mechanism study, cell-based, U2OS-GPR55, western blot, MAPK activation (AID 485279). Particulars: at 1 µM, stronger effect = higher value; for stimulation: measured here: ERK stimulation vs negative control. The essentials:
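Assay system: GPR55/beta-arrestin-GFP U2OS cells; Technique: fluorescent immunoblot, two colours; Dosing: single compound dose, 1 µM final; Controls: LPI 10 µM reference agonist; Schedule: 10 min compound exposure, room temperature.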

SMILES strings stand for the structures. Activity calls are given as the source filed them.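 Rule for the calls: active = average efficacy above 50%; inactive = the rest.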

Take `CN(C)S(=O)(=O)c1ccc(N2CCCC2)c(C(=O)N2CCN(c3ccc([N+](=O)[O-])cc3)CC2)c1`: the efficacy is 63.1% and the stimulation is 141%.

Turning to `COc1ccc(-c2csc(NC(=O)CSc3nnc4c(C)cc5ccccc5n34)n2)cc1`, the efficacy was 79.7% and the stimulation stood at 133%.

Regarding `COc1ccc(S(=O)(=O)N2CCOCC2)cc1NC(=O)c1cc2c(s1)CCCC2`, the efficacy is 95.6% and the stimulation turned out to be 135%.

In the case of `CCCN(CCC)Cc1c(C(=O)NN=Cc2c[nH]c3ccccc23)nnn1-c1nonc1N`, the efficacy was -65.3% (inactive) and the stimulation stood at 77.7%.

As to `CC(C)Oc1ccc(S(=O)(=O)N2CCOCC2)cc1NC(=O)c1ccc(N2CCCC2=O)cc1`, the efficacy is 103% and the stimulation is 143%.

As to `COc1ccccc1/C=C/C(=O)NC(=S)Nc1ccc(S(=O)(=O)N(C)c2ccccc2)cc1`, the efficacy was 259% and the stimulation came to 201%.

`COc1ccc2cc(C)c3nnc(SCC(=O)Nc4nc(-c5ccc(F)cc5)cs4)n3c2c1`: the efficacy is 133% and the stimulation turned out to be 168%.

`Cc1cccc(N2CCN(C(=O)c3cc(S(=O)(=O)N(C)C)ccc3N3CCCC3)CC2)c1C`: the efficacy is 128% and the stimulation worked out at 149%.

`Cc1occc1C(=O)Nc1ccc(OCc2ccccc2)cc1`: the efficacy was 69% and the stimulation amounted to 127%.

Values taken from PubChem BioAssay AID485279 (Sanford-Burnham Center for Chemical Genomics, 2010).
